In ChEMBL document CHEMBL1136967, “High-affinity, non-nucleotide-derived competitive antagonists of platelet P2Y12 receptors” (J Med Chem, 2009):

Columns and labels:
[1] = target: T1, P2Y purinoceptor 12 (Homo sapiens, UniProt Q9H244); experiment: Displacement of [3H]PSB0413 from human platelet P2Y12 receptor
Procedure, shortened: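 Membranes from outdated human blood-bank platelets (4-5 days post-donation), washed, centrifuged, homogenized, stored at -80 °C. 100 µg protein incubated with 5 nM [³H]PSB-0413 in 50 mM Tris-HCl pH 7.4 for 1 h at rt, then filtered over GF/B. Nonspecific binding with 1 mM ADP. Screen at 10 µM. Ki from curves of 6-7 concentrations over 3 log units. At least three experiments in triplicate.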

[2] = target: T1, P2Y purinoceptor 12; experiment: Displacement of [3H]PSB0413 from human platelet P2Y12 receptor at 10 uM
Procedure, shortened: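 Human platelet membranes (100 µg protein) incubated with 5 nM [3H]PSB-0413 and test compound at 10 µM in 50 mM Tris-HCl pH 7.4 for 1 h at rt, then filtered over GF/B. Nonspecific binding defined with 1 mM ADP; result expressed as % inhibition of radioligand binding.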

[3] = Cytotoxicity against human 1321N1 cells after 72 hrs to 144 hrs by MTT assay; assay type: functional, cell-based
Procedure, shortened: (§1)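 Cells grown in DMEM with 10% fetal calf serum, penicillin and streptomycin at 37 °C, 5% CO₂. Seeded at 2000 cells/well, 24 h, then medium renewed and compounds added (DMSO stocks; final DMSO 1%) at 0.1, 1 and 100 µM, or full dose-inhibition curves. Exposure 72-144 h. MTT 1 h, crystals dissolved in DMSO, absorbance 570 nm (reference 690 nm). Viability relative to 1% DMSO wells. Triplicates, 3-8 experiments.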

[4] = Cytotoxicity against human 1539 cells after 72 hrs to 144 hrs by MTT assay; assay type: functional, cell-based; procedure, shortened: as §1
[5] = species on record: Homo sapiens; experiment: Selectivity for human platelet P2Y12 receptor over human P2Y1 receptor
[6] = species on record: Homo sapiens; experiment: Selectivity for human platelet P2Y12 receptor over human P2Y2 receptor
[7] = species on record: Homo sapiens; experiment: Selectivity for human platelet P2Y12 receptor over human P2Y4 receptor
[8] = species on record: Homo sapiens; experiment: Selectivity for human platelet P2Y12 receptor over human P2X2 receptor
[9] = species on record: Homo sapiens; experiment: Selectivity for human platelet P2Y12 receptor over human P2X4 receptor
[10] = Toxicity in po dosed rat; assay type: organism-based; details: in vivo
[11] = target: T1, P2Y purinoceptor 12; experiment: Antagonist activity at P2Y12 receptor expressed in human astrocytoma cells assessed as right shift of concentration response curve; assay type: functional, cell-based
[12] = Cytotoxicity against human 1321N1 cells at 0.1 uM after 72 hrs to 144 hrs by MTT assay; assay type: functional
Procedure, shortened: (§2)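 1321N1 astrocytoma and 1539 melanoma cells grown in DMEM with 10% FCS and penicillin/streptomycin at 37 °C, 5% CO2. Seeded at 2000 cells/well for 24 h, then medium replaced and compound added from 10 mM DMSO stocks (final DMSO 1%). Incubation 72-144 h, then MTT (5 mg/mL stock) for 1 h. Formazan dissolved in DMSO, A570 read against 690 nm reference. Viability relative to 1% DMSO wells; triplicates, 3-8 experiments.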

[13] = Cytotoxicity against human 1321N1 cells at 1 uM after 72 hrs to 144 hrs by MTT assay; assay type: functional; procedure, shortened: as §2
[14] = Cytotoxicity against human 1321N1 cells at 100 uM after 72 hrs to 144 hrs by MTT assay; assay type: functional; procedure, shortened: as §2
[15] = Cytotoxicity against human 1539 cells at 0.1 uM after 72 hrs to 144 hrs by MTT assay; assay type: functional; procedure, shortened: as §2
[16] = Cytotoxicity against human 1539 cells at 1 uM after 72 hrs to 144 hrs by MTT assay; assay type: functional; procedure, shortened: as §2
[17] = Cytotoxicity against human 1539 cells at 100 uM after 72 hrs to 144 hrs by MTT assay; assay type: functional; procedure, shortened: as §2

T1 sequence (Q9H244 whole entry): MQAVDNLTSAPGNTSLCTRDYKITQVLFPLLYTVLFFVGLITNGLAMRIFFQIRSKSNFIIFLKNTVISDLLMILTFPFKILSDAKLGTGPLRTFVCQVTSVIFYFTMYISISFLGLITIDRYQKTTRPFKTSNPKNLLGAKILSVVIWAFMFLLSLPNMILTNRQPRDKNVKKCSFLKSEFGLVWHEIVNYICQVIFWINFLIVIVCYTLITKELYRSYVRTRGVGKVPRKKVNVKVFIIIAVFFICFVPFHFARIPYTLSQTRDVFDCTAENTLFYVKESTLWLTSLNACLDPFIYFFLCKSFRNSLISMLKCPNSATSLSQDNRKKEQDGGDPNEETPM

Compound | Ki [1] [µM] | inhibition [2] [%] | also measured
COc1cccc2c1C(=O)c1c(O)c3c(c(O)c1C2=O)C[C@@](O)(C(=O)CO)C[C@@H]3O[C@H]1C[C@H](N)[C@H](O)[C@H](C)O1 [DOXORUBICIN] | > 10 | 7 | 
O=c1[nH]cc(F)c(=O)[nH]1 [FLUOROURACIL] |  |  | EC50 [3]: 53.2 µM; EC50 [4]: 5.71 µM
Nc1c(S(=O)(=O)O)cc(Nc2ccc(O)cc2)c2c1C(=O)c1ccccc1C2=O | 10 | 50 | 
Nc1c(S(=O)(=O)O)cc(Nc2ccc(Nc3ncccn3)cc2)c2c1C(=O)c1ccccc1C2=O | 10 | 57 | 
O=C1c2c(O)cccc2C([C@@H]2O[C@H](CO)[C@@H](O)[C@H](O)[C@H]2O)c2cc(CO)cc(O)c21 (some centres undefined) [ALOIN] | > 10 | 2 | 
Nc1c(S(=O)(=O)O)cc(Nc2cccc([N+](=O)[O-])c2)c2c1C(=O)c1ccccc1C2=O | > 10 | 17 | 
Nc1c(S(=O)(=O)O)cc(Nc2ccc(Nc3ncccn3)c(S(=O)(=O)O)c2)c2c1C(=O)c1ccccc1C2=O |  |  | fold change (FC) [5]: 100; fold change (FC) [6]: 100; fold change (FC) [7]: 100; fold change (FC) [8]: 100; fold change (FC) [9]: 100
Cc1cc(C)c(Nc2cc(S(=O)(=O)O)c(N)c3c2C(=O)c2ccccc2C3=O)c(C)c1 [ACID BLUE 129] | > 10 | 30 | 
Nc1ccc(-c2ccc(N)c3c2C(=O)c2ccccc2C3=O)c2c1C(=O)c1ccccc1C2=O |  |  | LD50 [10]: > 5000 mg/kg
Cc1cc(O)c2c(c1)C(=O)c1cc(O)cc(O)c1C2=O [EMODIN] | > 10 | 5 | 
Nc1c(S(=O)(=O)O)cc(Nc2ccc(Nc3ccccc3)c(S(=O)(=O)O)c2)c2c1C(=O)c1ccccc1C2=O |  |  | Kb [11]: 0.0004 µM; pKb [11]: 9.4
Nc1c(S(=O)(=O)[O-])cc(Nc2cccc3ccccc23)c2c1C(=O)c1ccccc1C2=O.[Na+] | > 10 | 25 | Activity [12]: 114%; Activity [13]: 126%; Activity [14]: 116%; Activity [15]: 96%; Activity [16]: 95%; Activity [17]: 89%
Nc1c(S(=O)(=O)O)cc(Nc2ccc(Nc3ccccc3)c(C(=O)O)c2)c2c1C(=O)c1ccccc1C2=O | 0.021 |  | 
CC(=O)Nc1ccc(Nc2cc(S(=O)(=O)O)c(N)c3c2C(=O)c2ccccc2C3=O)cc1 | > 10 | 4 | 
Nc1ccc(Nc2cc(S(=O)(=O)O)c(N)c3c2C(=O)c2ccccc2C3=O)cc1 | > 10 | 30 | 
Cc1cc(O)c2c(c1)C(=O)c1cccc(O)c1C2=O [CHRYSOPHANOL] | > 10 | 13 | 

Compound | Ki [1] [µM] | inhibition [2] [%] | also measured
Cc1cc(O)c2c(c1)C(=O)c1cc(O[C@@H]3O[C@@H](C)[C@H](O)[C@@H](O)[C@H]3O)cc(O)c1C2=O [FRANGULIN A] | > 10 | 4 | 
COC(=O)c1cc(O)c2c(c1)C(=O)c1cccc(O)c1C2=O [RHEIN METHYLESTER] | > 10 | 2 | 
Nc1ccccc1Nc1cc(S(=O)(=O)O)c(N)c2c1C(=O)c1ccccc1C2=O | > 10 | 37 | 
Nc1c(S(=O)(=O)O)cc(Nc2ccccc2O)c2c1C(=O)c1ccccc1C2=O | 10 | 45 | 
Cc1cc(O)c2c(c1)Cc1cc(O)cc(O)c1C2=O [EMODIN ANTHRONE] | > 10 | 1 | 
Cc1cc(O)c2c(c1)C(=O)c1cc(O[C@@H]3OC[C@](O)(CO)[C@H]3O)cc(O)c1C2=O [FRANGULIN B] | > 10 | 4 | 
COc1ccc(CCNc2cc(S(=O)(=O)O)c(N)c3c2C(=O)c2ccccc2C3=O)cc1OC | > 10 | 23 | 
COc1cc(O)c2c(c1)C(=O)c1cc(C)cc(O)c1C2=O [PHYSCION] | > 10 | 7 | 
Nc1c(S(=O)(=O)O)cc(NCCc2ccccc2)c2c1C(=O)c1ccccc1C2=O | > 10 | 16 | 
Nc1c(S(=O)(=O)O)cc(NCc2ccccc2)c2c1C(=O)c1ccccc1C2=O | > 10 | 11 | 
O=C1c2cccc(O)c2C(=O)c2c(O)cc(CO)cc21 [ALOE-EMODIN] | > 10 | 2 | 
CN(C)[C@@H]1C(O)=C(C(N)=O)C(=O)[C@@]2(O)C(O)=C3C(=O)c4c(O)cccc4[C@@](C)(O)[C@H]3C[C@@H]12 [TETRACYCLINE] | > 10 | 2 | 
O=C1c2c(O)ccc(O)c2C(=O)c2c(NCCNCCO)ccc(NCCNCCO)c21 [MITOXANTRONE] | > 10 |  | 
Cc1cc(C)c(Nc2cc(S(=O)(=O)O)c(N)c3c2C(=O)c2ccccc2C3=O)c(C)c1N | > 10 | 35 | 
CN(C)[C@@H]1C(O)=C(C(N)=O)C(=O)[C@@]2(O)C(O)=C3C(=O)c4c(O)ccc(Cl)c4[C@@](C)(O)[C@H]3C[C@@H]12 [CHLORTETRACYCLINE] | > 10 | 6 | 
Nc1c(S(=O)(=O)[O-])cc(Nc2ccc(Cl)cc2)c2c1C(=O)c1ccccc1C2=O.[Na+] |  |  | Activity [12]: 117%; Activity [13]: 116%; Activity [14]: 120%; Activity [15]: 99%; Activity [16]: 95%; Activity [17]: 129%
